The text below walks through data of paper PMC4524557 (RSC advances, 2015).

Data set [1] deals with Staphylococcus aureus USA300. Description: MIC determination. Type of data set: cell-based. The conditions noted are these: USA300, read-out: MIC SA.
Data set [2] has as its system Staphylococcus aureus USA200. Nature of the data set: MIC determination. Type of data set: cell-based. The following applies: USA200, read-out: MIC USA200.
Data set [3] deals with Staphylococcus aureus USA400. Nature of the data set: MIC determination. In kind it is cell-based. The following applies: USA400, read-out: MIC USA400.
Data set [4] relates to Staphylococcus aureus UAMS-1. Nature of the data set: MIC determination. The conditions noted are these: UAMS1, read-out: MIC UAMS-1. In kind it is cell-based.
For data set [5], the system named is Staphylococcus aureus Mu50. Description: MIC determination. In kind it is cell-based. The conditions noted are these: MU50, read-out: MIC Mu50.
In data set [6] the test system is S. aureus USA200 biofilms. Nature of the data set: Disruption of established 24 h biofilms. Type of data set: cell-based, Staphylococcus aureus. The following applies: USA200, at 6.25 μM.
Data set [7] concerns S. aureus USA300 biofilms. Nature of the data set: Inhibition of biofilm formation. Type of data set: cell-based, Staphylococcus aureus. The conditions noted are these: USA300, between 3.1 and 12.5 μM.
In data set [8] the test system is S. aureus USA400 biofilms. Nature of the data set: Inhibition of biofilm formation. Type of data set: cell-based, Staphylococcus aureus. The conditions noted are these: USA400, all tested concentrations from 1.56 to 12.5 μM.
For data set [9], the system named is S. aureus USA400 biofilms. Nature of the data set: Disruption of established 24 h biofilms. In kind it is cell-based, Staphylococcus aureus.
Data set [10] has as its system S. aureus UAMS-1 biofilms. Nature of the data set: Disruption of established biofilms. In kind it is cell-based, Staphylococcus aureus. The conditions noted are these: UAMS-1, at 6.25 μM.
Another data set relates to biofilm. The conditions noted are these: lower concentrations ineffective; cited from earlier work.
In data set [11] the test system is Pseudomonas aeruginosa PAO1. Description: MIC determination. In kind it is cell-based. The conditions noted are these: PAO1, read-out: MIC PA.
Another data set deals with Klebsiella pneumoniae. Nature of the data set: MIC determination. Type of data set: cell-based. The following applies: K. pneumoniae.
Data set [12] has as its system S. aureus USA300 biofilms. Description: Disruption of established 24 h biofilms. Type of data set: cell-based, Staphylococcus aureus. The following applies: USA300 24 h biofilm. The method in brief: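 USA300 from log phase was grown in wells for 24 h at 37°C to form biofilms, then washed with saline. The 10X test compound, alone or with daptomycin or vancomycin, was added with fresh TSB for another 24 h at 37°C. In combinations the test compound ran 1.56-0.20 µM and the antibiotic 6.25-0.78 µM. Daptomycin medium had 2 mM Ca2+. Wells got fresh TSB plus XTT for 2 h at 37°C, then A450 was read as % of untreated biofilm.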

Converted amounts (≈) assume the structure as drawn.

Usually MIC stands for the least concentration at which growth counts as inhibited. In the case of `CCCCCCCCCC(=O)N[C@@H](Cc1c[nH]c2ccccc12)C(=O)N[C@H](CC(N)=O)C(=O)N[C@@H](CC(=O)O)C(=O)N[C@@H]1C(=O)NCC(=O)N[C@@H](CCCN)C(=O)N[C@@H](CC(=O)O)C(=O)N[C@H](C)C(=O)N[C@@H](CC(=O)O)C(=O)NCC(=O)N[C@H](CO)C(=O)N[C@@H]([C@H](C)CC(=O)O)C(=O)N[C@@H](CC(=O)c2ccccc2N)C(=O)O[C@@H]1C` [Daptomycin], the minimum inhibitory concentration (MIC) in data set [1] is 0.78 µM (≈ 1.26 µg/mL); in [2], 0.78 µM (≈ 1.26 µg/mL); in [3], 0.78 µM (≈ 1.26 µg/mL); in data set [4], greater than 12.5 µM; in data set [5] it was 3.1 µM (≈ 5.02 µg/mL). The established biofilms disrupted is reported as 80% in data set [6] and ~ 70% in data set [10]. For the same compound, in data set [7], the “inhibition of biofilm growth” value was 80%. The “inhibition of biofilm formation” value in data set [8] is 100%. Further, the “concentration disrupting established biofilms” value in data set [9] fell in the range of 6.2 to 12.5 µM. Besides, the “concentration with anti-biofilm activity” value with biofilm is given as 5 mg/mL.
`CN[C@H](CC(C)C)C(=O)N[C@H]1C(=O)N[C@@H](CC(N)=O)C(=O)N[C@H]2C(=O)N[C@H]3C(=O)N[C@H](C(=O)N[C@H](C(=O)O)c4cc(O)cc(O)c4-c4cc3ccc4O)[C@H](O)c3ccc(c(Cl)c3)Oc3cc2cc(c3O[C@@H]2O[C@H](CO)[C@@H](O)[C@H](O)[C@H]2O[C@H]2C[C@](C)(N)[C@H](O)[C@H](C)O2)Oc2ccc(cc2Cl)[C@H]1O` [Vancomycin]: the minimum inhibitory concentration (MIC) in data set [1] is 0.78 µM (≈ 1.13 µg/mL); in data set [11], greater than 25 µM; in data set [2], 0.35 µM (≈ 0.507 µg/mL); in data set [3], 0.78 µM (≈ 1.13 µg/mL); in data set [4], greater than 12.5 µM; in [5] it was 1.56 µM (≈ 2.26 µg/mL). For the same compound, in the data set with Klebsiella pneumoniae, the “MIC KP” value was greater than 25 µM. Moreover, the established biofilms disrupted was 80% in data set [6] and ~ 70% in data set [10]. Also, the “inhibition of biofilm growth” value in data set [7] came to 80%. Besides, in data set [12] (3.1 μM vancomycin by itself), the biofilm disruption alone result is recorded as “unable to completely disrupt the biofilm”. For the same compound, the “biofilm disruption by combination” value in [12] (3.1 μM vancomycin with 0.20 μM C14-RRR) is given as “disrupt nearly all the biofilms”. Besides, the “inhibition of biofilm formation” value in data set [8] is given as 100%. Besides, the “concentration disrupting established biofilms” value in [9] lay in the range of 6.2 to 12.5 µM.
